Assays:
Rattus norvegicus [1] = assay: Cholesterol-lowering activity in propylthiouracil-induced hypercholesterolemic rat model assessed as change in plasma cholesterol at 10 mg/kg administered intragastrically relative to control; assay type: functional; details: route intragastric
How it was run: (§1)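 Male rats made hypercholesterolemic with propylthiouracil; compounds given intragastrically. Read-out is the percent change in plasma cholesterol concentration versus control. n=8 for control and for treated animals. Significance is by Student's t, with t greater than 1.65 taken as p < 0.05.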

Mus musculus [2] = assay: Uterotropic activity in immature mouse assessed as change in uterus weight at 250 mg/kg, sc relative to control; assay type: organism-based; parameters: dose 250 mg/kg, route subcutaneous; details: in vivo
How it was run: (§2)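 Immature mice dosed subcutaneously or intragastrically. Uterine weight (mg) is compared between treated and control groups, reported as mean ± spread. n=10 for control and for treated animals.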

Mus musculus [3] = assay: Uterotropic activity in immature mouse assessed as change in uterus weight at 25 mg/kg, sc relative to control; assay type: Functional, organism-based; parameters: dose 25 mg/kg, route subcutaneous; details: in vivo; how it was run: as §2
Rattus norvegicus [4] = assay: Cholesterol-lowering activity in propylthiouracil-induced hypercholesterolemic rat model assessed as change in plasma cholesterol at 5 mg/kg administered intragastrically relative to control; assay type: functional; details: route intragastric; how it was run: as §1
Mus musculus [5] = assay: Uterotropic activity in immature mouse assessed as change in uterus weight at 250 mg/kg administered intragastrically relative to control; assay type: organism-based; parameters: dose 250 mg/kg, route intragastric; details: in vivo, po; how it was run: as §2
Rattus norvegicus [6] = assay: Cholesterol-lowering activity in propylthiouracil-induced hypercholesterolemic rat model assessed as change in plasma cholesterol at 20 mg/kg administered intragastrically relative to control; assay type: functional; details: route intragastric; how it was run: as §1
Mus musculus [7] = assay: Uterotropic activity in immature mouse assessed as change in uterus weight at 625 mg/kg, sc relative to control; assay type: organism-based; parameters: dose 625 mg/kg, route subcutaneous; details: in vivo; how it was run: as §2
Rattus norvegicus [8] = assay: Hypolipidemic activity in normal rat assessed as reduction in triglyceride level at 0.2 % administered in diet for 5 days; assay type: functional; parameters: scale not given: the % may be the effect or the level left
How it was run: (§3)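 Normal rats received compound at 0.2% in the diet. Plasma cholesterol and triglyceride are expressed as % of control. n=8 for control and for treated animals. Significance is by Student's t, with t greater than 1.65 taken as p < 0.05.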

Rattus norvegicus [9] = assay: Hypolipidemic activity in normal rat assessed as reduction in cholesterol level at 0.2 % administered in diet for 5 days; assay type: functional; parameters: scale not given: the % may be the effect or the level left; how it was run: as §3

Activity (Mus musculus [2]) [mg]	Activity (Mus musculus [3]) [mg]	SMILES	Activity (Rattus norvegicus [1]) [%]	further results
13.4	–	CC(C)(CO)Oc1ccc2c(c1)CCc1c-2ccc2c1CCC2(C)C	-25	–
–	20.6	CC(C)(COC(=O)CCC(=O)O)Oc1ccc2c(c1)CCc1c-2ccc2c1CCC2(C)C	-7	–
–	–	CCOC(=O)COc1ccc2c(c1)CCc1c-2ccc2c1CCC2(C)C	8	–
–	11.2	CC1(C)CCc2c1ccc1c2CCc2cc(OCCN3CCCC3)ccc2-1	-17	Activity (Rattus norvegicus [4]): -5%; Activity (Mus musculus [5]): 8.1 mg
–	–	CC(Oc1ccc2c(c1)CCc1c-2ccc2c1CCC2(C)C)C(=O)O (configuration not stated)	3	–
15.7	–	COC(=O)CCC(=O)OCC(C)(C)Oc1ccc2c(c1)CCc1c-2ccc2c1CCC2(C)C	-18	–
22.6	–	COc1ccc2c(c1)CCc1c-2ccc2c1CCC2(C)C	1	–
–	16.4	CCN(CC)CCOc1ccc2c(c1)CCc1c-2ccc2c1CCC2(C)C.O=C(O)C(=O)O	-19	Activity (Rattus norvegicus [4]): -14%
22.6	–	CC1(C)CCc2c1ccc1c2CCc2cc(O)ccc2-1	-16	Activity (Rattus norvegicus [6]): -10%; Activity (Rattus norvegicus [4]): 4%; Activity (Mus musculus [7]): 34.9 mg
–	17.2	CC(C)(Oc1ccc2c(c1)CCc1c-2ccc2c1CCC2(C)C)C(=O)O	-18	Activity (Rattus norvegicus [8]): 69%; Activity (Rattus norvegicus [9]): 75%; Activity (Mus musculus [5]): 8.4 mg
–	–	CN1C(=O)[C@@H]2CC[C@@H]1[C@@H](OC(=O)C(C)(C)Oc1ccc3c(c1)CCc1c-3ccc3c1CCC3(C)C)C2	-4	–
–	–	CCOC(=O)C(C)(C)Oc1ccc2c(c1)CCc1c-2ccc2c1CCC2(C)C	-9	–
–	–	CCOC(=O)C(C)(C)Oc1ccc(Cl)cc1 [CLOFIBRATE]	1	Activity (Rattus norvegicus [8]): 43%; Activity (Rattus norvegicus [9]): 72%

— ChEMBL document CHEMBL3272291, “Potential hypolipidemic agents derived from 3-hydroxy-17,17-dimethylgona-1,3,5(10),8,11,13-hexaene” (J Med Chem, 1977)
